Legend:
[1] = system: Pseudomonas aeruginosa; experiment: Antibacterial activity against Pseudomonas aeruginosa after 18 hrs; type: functional, organism-based
Method in brief: (§1)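 Strains first grown on Mueller-Hinton agar, then in Mueller-Hinton broth with CaCl2/MgCl2 for 18 h at 37 °C. Serial dilutions were made (K. pneumoniae and P. aeruginosa […]) and equilibrated 30 min at 37 °C. Cultures were added to the samples, shaken 18 h at 37 °C and 60% humidity, and read at OD650. Controls were no inhibitor and 50 µg/mL streptomycin.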

[2] = Selectivity ratio of IC50 for human THP1 cells to IC50 for Streptococcus pneumoniae; type: ADME, cell-based, THP-1
[3] = Selectivity ratio of IC50 for Klebsiella pneumoniae to IC50 for Staphylococcus aureus; type: functional
[4] = system: Staphylococcus aureus; experiment: Antibacterial activity against Staphylococcus aureus after 18 hrs; type: functional, organism-based; method in brief: as §1
[5] = Selectivity ratio of IC50 for Pseudomonas aeruginosa to IC50 for Staphylococcus aureus; type: functional
[6] = Selectivity ratio of IC50 for human THP1 cells to IC50 for Staphylococcus aureus; type: ADME, cell-based, THP-1
[7] = system: Klebsiella pneumoniae; experiment: Antibacterial activity against Klebsiella pneumoniae after 18 hrs; type: functional, organism-based; method in brief: as §1
[8] = system: Streptococcus pneumoniae; experiment: Antibacterial activity against Streptococcus pneumoniae after 18 hrs; type: functional, organism-based; method in brief: as §1
[9] = system: THP-1; experiment: Cytotoxicity against human THP1 cells after 72 hrs by WST1 assay; type: cell-based; settings: THP-1, 72 h
Method in brief: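 Cells were kept in RPMI 1640 with 10% FBS, 2 mM L-glutamine, penicillin/streptomycin and 10 µM 2-mercaptoethanol at 37 °C, 5% CO2, and seeded at 2.5 × 10^4 cells/well. Samples were tested at 250 µg/mL final for 72 h. WST-1 was added for a further 1–2 h, then A450 was read. Controls were 10 µM camptothecin and 0.1% DMSO.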

- IC50 [1]: > 413 µM
- IC50 [4]: 52 µM
- IC50 [7]: > 413 µM
- IC50 [8]: 57 µM
SMILES: CCCCCCCCCCCC(=O)O[C@H]1[C@@H](O[C@@]2(CO)O[C@@H](CO)[C@H](O)[C@H]2O)O[C@H](CO)[C@@H](O)[C@@H]1OC(=O)C=C(C)C [PHYSALOSIDE A]
- selectivity ratio [2]: > 10
- Ratio IC50 [3]: > 8
- Ratio IC50 [5]: > 8
- selectivity ratio [6]: > 10
- IC50 [9]: > 800 µM

Source: ChEMBL document CHEMBL1142593, “Physaloside A, an acylated sucrose ester from Physalis viscosa” (J Nat Prod, 2005)
